sEH inh: blocks human soluble epoxide hydrolase activity | P34913 | recombinant human sEH enzymatic activity assay | inhibition, % at 2 µM | 91,000 compounds, 0.34% hits | AID 707; in the data active = inhibition above about 80%
CD11b adhes inh: inhibitors of human CD11b/CD18 binding to fibrinogen; K562 CD11b/CD18 adhesion to fibrinogen, ATPlite luminescence; Mn2+ added to activate the integrin; 93,000 compounds, 0.54% hits; P05107+P11215; AID 1497; inhibition, % at 10 µM;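 active = primary inhibition of 50% or more at 10 µM, then 40% or more on retest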
sEH activator: increases human soluble epoxide hydrolase activity | purified human sEH enzymatic activity, activator screen | activation, % at 2 µM | 91,000 compounds, 0.04% hits; in the data active = activation above about 37%
Mac1 fbg enh: enhancers of human CD11b/CD18 binding to fibrinogen; 93,000 compounds, 0.07% hits; activation, % at 10 µM; K562 CD11b/CD18 adhesion to fibrinogen, ATPlite luminescence; P05107+P11215;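 active = 10 µM primary screen giving 50% or more activity, confirmed by 40% or more on retest at that dose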
Rev-RRE block: HIV Rev-RRE protein-RNA interaction inhibition. inhibition, % at 8 µM. Rev peptide-RRE RNA binding, FRET. 97,000 compounds, 0.79% hits;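 active = inhibition above the screen-wide mean plus 3 SD, cut at about 35% in these data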
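Assay system: Labelled RRE RNA duplex and labelled Rev peptide | Times: 5 min preincubation and 15 min binding, 25 °C | Detection: FRET, ex 480 nm, em 540 and 671 nm | Evaluation: % inhibition of FRET ratio versus controls | Benchmarks: DMSO wells as 0% and neomycin B wells as 100% inhibition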
Smad3 FoxH1 inh: Smad3 (human) transcription factor binding inhibition; TR-FRET Smad3/Dy647-FoxH1 peptide binding, europium anti-His; P84022; 88,000 compounds, 0.29% hits; inhibition, % at 25 µM;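 active = compounds that reduce the energy-transfer binding signal between the protein and its labelled peptide by more than half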
Numbers stand for hits; i = inactive; nt = not tested or not shown; [ ] = remark or other dose. Sampled rows, rich in hits. Any-hit rate of the full collection: about 1.6%.

SMILES | sEH inh | CD11b adhes inh | sEH activator | Mac1 fbg enh | Rev-RRE block | Smad3 FoxH1 inh
O=c1[nH]c(=O)n(-c2cccc(Cl)c2)c(O)c1/C=N/c1ccccn1 | i | i | i | i | i | i
Cc1c([C@@H](C)[C@H]2NC[C@H](C)C[C@@H]2O)ccc2c1C[C@@H]1[C@@H]2CC=C2C[C@@H](O)CC[C@@]21C | nt | nt | nt | nt | nt | i
CC1=NN(c2ccccc2)C(=O)[C@H]1N=Nc1ccc([As](=O)(O)O)c(O)c1 | nt | nt | nt | nt | nt | i
CCN(CC)c1ccc(N=Cc2c(O)n(-c3ccc(Cl)cc3)c(=O)[nH]c2=O)cc1 | i | i | i | i | i | nt
C=CCNC(=O)c1c(N)n(Cc2ccco2)c2nc3ccccc3nc12 | i | i | i | i | 50 | i
CC(=O)O[C@H]1CC[C@H]2[C@H]3CCC4=C[C@@H](C5SCCS5)[C@H](OC(C)=O)C[C@]4(C)[C@@H]3CC[C@]12C | nt | nt | nt | nt | nt | 98
Cn1ncnc2c(=O)n(C)c(=O)nc1-2 | nt | 71 | nt | i | nt | nt
CC(=O)NC(C)Cc1ccccc1 (stereo not given) | i | i | i | i | i | i
Cn1c(=O)c2[nH]cnc2n(C)c1=O.[CH2-][C@H](Cc1cccc2cc(C(=O)O)c(=O)oc12)OC.[Hg].[OH-] | nt | nt | nt | nt | nt | 68
COC(=O)C[C@]1(C(=O)OC)CN(C#N)N(c2ccc(Cl)cc2)C12c1ccccc1-c1ccccc12 | i | nt | i | nt | i | 72[fluorescence artefact?]
CC1=C2C(=O)[C@H]3[C@@H](CC=C4C[C@@H](O)CC[C@@]43C)[C@@H]2CC[C@@]12O[C@@H]1C[C@H](C)CN[C@H]1[C@@H]2C | nt | nt | nt | nt | nt | i
Nc1nc(SC2CCC([N+](=O)[O-])C3NONC23)c2[nH]cnc2n1 (stereo not given) | nt | nt | nt | nt | nt | i
COCCNC(=O)c1c(N)n(Cc2ccco2)c2nc3ccccc3nc12 | i | i | i | i | 36 | i
CO[C@H]1[C@H](O)[C@@H](O[C@@H]2[C@@H](Oc3cccc4c(O)c5c(=O)oc6ccc(C)c7c(=O)oc(c34)c5c67)O[C@@H](C)[C@H](O)[C@H]2O)O[C@@H](C)[C@@H]1O | nt | nt | nt | nt | nt | i

Screening data from PubChem BioAssay.
